Source: ChEMBL document CHEMBL5537213, “Cytotoxicity of phosphoramidate, bis-amidate and cycloSal prodrug metabolites against tumour and normal cells” (RSC Med Chem, 2024)
The source made the active and inactive calls. The calls are words filed in the database; no cut-off is given here.

Legend:
[1] = system: GL261; assay: Induction of apoptosis in mouse GL261 cells transfected with luciferase gene assessed as increase in caspase 3/7 activation at 256 uM incubated for 72 hrs by laser scanning imaging analysis; format: functional, cell-based
Procedure, shortened: (§1)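 BxPC3 (5 × 10^3/well) or GL261-Luc (3 × 10^3/well) exposed 24 h post-plating for 72 h, 0.1% DMSO final. CellEvent caspase-3/7 green reagent 1 h at 37 °C; whole-well fluorescence imaged (Ex 488/Em 520 nm). Cells then fixed, permeabilised, blocked and stained with CellTag 700 (Ex 685/Em 720 nm); caspase signal normalised to cell number, expressed as fold over control. At least three experiments, at least four replicates each.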

[2] = system: BXPC-3; assay: Cytotoxicity against human BXPC-3 cells assessed as reduction in cell viability at 256 uM incubated for 72 hrs by CyQUANT assay; format: functional, cell-based
Procedure, shortened: (§2)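 BxPC3 (5 × 10^3/well) or primary C57BL/6 male mouse astrocytes (>90% GFAP-positive; 3 × 10^3/well) treated 24 h after plating for 72 h, 0.1% DMSO final. Stained 1 h at 37 °C with CyQUANT Direct nucleic acid stain plus background suppressor in HBSS; whole-well fluorescence imaged (Ex 488/Em 520 nm), normalised to control. At least three experiments, at least four replicates each.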

[3] = system: GL261; assay: Antiproliferative activity against mouse GL261 cells transfected with luciferase gene assessed as reduction in ATP release at 256 uM incubated for 72 hrs in presence of D-luciferin by luminescence based SpectraMax M5 microplate reader analysis; format: functional, cell-based
Procedure, shortened: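 Luciferase-expressing GL261-Luc seeded at 3 × 10^3/well in DMEM with 10% FBS; 24 h later exposed to compounds with 0.1% DMSO final for 72 h. Medium replaced by D-luciferin 150 μg mL-1 in complete medium, 15 min at 37 °C; luminescence read on plate reader, normalised to control. At least three experiments, at least four replicates each.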

[4] = system: BXPC-3; assay: Antiproliferative activity against human BXPC-3 cells assessed as reduction in cell index at 256 uM incubated for 72 hrs by xCELLigence real time cell analyser method; format: functional, cell-based
Procedure, shortened: (§3)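 Cells seeded on E16 xCELLigence plates (BxPC3 5 × 10^3/well; GL261-Luc and primary astrocytes 3 × 10^3/well), treated after 24 h in supplemented DMEM with 0.1% DMSO final. Impedance cell index read hourly for 72 h, normalised to control (100% viability). At least three independent experiments, two replicates each; ANOVA with Dunnett's test.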

[5] = system: GL261; assay: Antiproliferative activity against mouse GL261 cells transfected with luciferase gene assessed as reduction in cell index at 256 uM incubated for 72 hrs by xCELLigence real time cell analyser method; format: functional, cell-based; procedure, shortened: as §3
[6] = system: Astrocyte; assay: Cytotoxicity against mouse astrocyte cells assessed as reduction in cell viability at 256 uM incubated for 72 hrs by CyQUANT assay; format: toxicity, cell-based; procedure, shortened: as §2
[7] = system: BXPC-3; assay: Induction of apoptosis in human BXPC-3 cells assessed as increase in caspase 3/7 activation at 256 uM incubated for 72 hrs by laser scanning imaging analysis; format: functional, cell-based; procedure, shortened: as §1
[8] = system: Astrocyte; assay: Cytotoxicity against mouse astrocyte cells assessed as reduction in cell index at 256 uM incubated for 72 hrs by xCELLigence real time cell analyser method relative to control; format: toxicity, cell-based; design: scale not given: the % may be the effect or the level left; procedure, shortened: as §3
[9] = system: GL261; assay: Induction of apoptosis in mouse GL261 cells transfected with luciferase gene assessed as fold increase in caspase 3/7 activation at 128 uM incubated for 72 hrs by laser scanning imaging analysis; format: functional; procedure, shortened: as §1
[10] = system: BXPC-3; assay: Cytotoxicity against human BXPC-3 cells assessed as reduction in cell viability at 128 uM incubated for 72 hrs by CyQUANT assay relative to control; format: functional
Procedure, shortened: (§4)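 BxPC3 (5 × 10^3/well) or primary astrocytes (3 × 10^3/well) were dosed 24 h after plating, in supplemented DMEM with 0.1% DMSO final, for 72 h. Stained 1 h at 37 °C with CyQUANT Direct nucleic acid stain plus background suppressor in HBSS. Whole-well fluorescence imaged (Ex 488/Em 520 nm) and normalised to control. ≥3 experiments, ≥4 replicates.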

[11] = system: BXPC-3; assay: Antiproliferative activity against human BXPC-3 cells assessed as reduction in cell index at 128 uM incubated for 72 hrs by xCELLigence real time cell analyser method relative to control; format: functional; design: scale not given: the % may be the effect or the level left
Procedure, shortened: (§5)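 Real-time impedance: cells seeded on E16 plates (BxPC3 5 × 10^3/well; GL261-Luc and primary astrocytes 3 × 10^3/well), treated after 24 h in DMEM/10% FBS with 0.1% DMSO final. Cell index read hourly for 72 h and normalised to control (100% viability). At least three independent experiments, duplicates each; mean ± S.D.; ANOVA with Dunnett's test.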

[12] = system: Astrocyte; assay: Cytotoxicity against mouse astrocyte cells assessed as reduction in cell index at 128 uM measured after 4 hrs by xCELLigence real time cell analyser method; format: toxicity, cell-based; procedure, shortened: as §5
[13] = system: Astrocyte; assay: Cytotoxicity against mouse astrocyte cells assessed as reduction in cell viability at 128 uM incubated for 72 hrs by CyQUANT assay; format: toxicity, cell-based; procedure, shortened: as §4
[14] = system: BXPC-3; assay: Induction of apoptosis in human BXPC-3 cells assessed as fold increase in caspase 3/7 activation at 128 uM incubated for 72 hrs by laser scanning imaging analysis; format: functional
Procedure, shortened: (§6)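 BxPC3 (5 × 10^3/well) or GL261-Luc (3 × 10^3/well) were dosed 24 h after seeding for 72 h (0.1% DMSO final). CellEvent caspase-3/7 reagent was added for 1 h at 37 °C and whole-well fluorescence imaged (Ex 488/Em 520 nm). Cells were then fixed, permeabilised, blocked and stained with CellTag 700 (Ex 685/Em 720 nm) for cell number. Signal per cell is given as fold over control. ≥3 experiments, ≥4 replicates.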

[15] = system: GL261; assay: Antiproliferative activity against mouse GL261 cells transfected with luciferase gene assessed as reduction in ATP release at 128 uM incubated for 72 hrs in presence of D-luciferin by luminescence based SpectraMax M5 microplate reader analysis; format: functional; design: scale not given: the % may be the effect or the level left
Procedure, shortened: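 Luciferase-expressing GL261 cells were seeded at 3 × 10^3/well, then dosed 24 h later for 72 h in supplemented DMEM with 0.1% DMSO final. Medium was replaced with D-luciferin (150 µg/mL in complete medium) for 15 min at 37 °C, and luminescence was read on a plate reader and normalised to control. ≥3 experiments, ≥4 replicates.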

[16] = system: Astrocyte; assay: Cytotoxicity against mouse astrocyte cells assessed as reduction in cell index at 128 uM incubated for 72 hrs by xCELLigence real time cell analyser method relative to control; format: toxicity, cell-based; design: scale not given: the % may be the effect or the level left; procedure, shortened: as §5
[17] = system: BXPC-3; assay: Antiproliferative activity against human BXPC-3 cells assessed as reduction in cell index at 128 uM incubated for 72 hrs by xCELLigence real time cell analyser method; format: functional, cell-based; procedure, shortened: as §5
[18] = system: BXPC-3; assay: Cytotoxicity against human BXPC-3 cells assessed as reduction in cell viability at 128 uM incubated for 72 hrs by CyQUANT assay; format: functional, cell-based; procedure, shortened: as §4
[19] = system: GL261; assay: Induction of apoptosis in mouse GL261 cells transfected with luciferase gene assessed as increase in caspase 3/7 activation at 128 uM incubated for 72 hrs by laser scanning imaging analysis; format: functional, cell-based; procedure, shortened: as §6
[20] = system: BXPC-3; assay: Induction of apoptosis in human BXPC-3 cells assessed as increase in caspase 3/7 activation at 128 uM incubated for 72 hrs by laser scanning imaging analysis; format: functional, cell-based; procedure, shortened: as §6
[21] = system: GL261; assay: Antiproliferative activity against mouse GL261 cells transfected with luciferase gene assessed as reduction in cell index at 128 uM incubated for 72 hrs by xCELLigence real time cell analyser method; format: functional, cell-based; procedure, shortened: as §5

## CC(C)OC(=O)[C@H](C)N
[1]
  Activity: inactive
[2]
  Activity: inactive
[3]
  Activity: inactive
[4]
  Activity: inactive
[5]
  Activity: inactive
[6]
  Activity: 12%
[7]
  Activity: inactive
[8]
  Activity: 11%

## C[C@H](N)C(=O)OCc1ccccc1
[1]
  Activity: inactive
[2]
  Activity: inactive
[3]
  Activity: inactive
[4]
  Activity: inactive
[5]
  Activity: inactive
[6]
  Activity: 8%
[7]
  Activity: inactive
[8]
  Activity: 11%

## Oc1cccc2ccccc12 [1-NAPHTHOL]
[9]
  fold change (FC): 2
[10]
  Activity: 53%
[11]
  Activity: 51%
[12]
  Activity: Toxic
[13]
  Activity: 29%
[14]
  fold change (FC): 2.2
[15]
  Activity: 53%

## Oc1ccc2ccccc2c1 [BETANAPHTHOL]
[10]
  Activity: 90%
[16]
  Activity: 46%
[11]
  Activity: 94%
[12]
  Activity: Toxic
[13]
  Activity: 29%
[14]
  fold change (FC): 8.1
[15]
  Activity: 39%

## Oc1ccccc1 [PHENOL]
[17]
  Activity: inactive
[16]
  Activity: 11%
[18]
  Activity: inactive
[19]
  Activity: inactive
[20]
  Activity: inactive
[13]
  Activity: 8%
[21]
  Activity: inactive
[15]
  Activity: inactive

## OCc1ccccc1O [SALICYL ALCOHOL]
[17]
  Activity: inactive
[16]
  Activity: 11%
[18]
  Activity: inactive
[19]
  Activity: inactive
[20]
  Activity: inactive
[13]
  Activity: 22%
[21]
  Activity: inactive
[15]
  Activity: inactive
